Drawing on ChEMBL document CHEMBL1158099, “A chemical study of cyclic depsipeptides produced by a sponge-derived fungus” (J Nat Prod, 2006), this text covers MIC and Activity for three molecules.

Data set [1] concerns Enterococcus durans. The experiment in a line: Antibacterial activity against Enterococcus durans. It counts as functional.
The nature of data set [2]: Cytotoxicity against mouse CFU-GM cells by disk diffusion soft agar colony formation assay. It counts as cell-based. Put shortly: (§1)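 Cell-based soft agar disk diffusion assay, applied to extracts, partition fractions and pure compounds. Read-out is the inhibition zone in zone units. The panel covers solid tumour cells (Colon 38, Colon H116, Lung H125), leukaemia cells (L1210, CEM) and normal CFU-GM. A sample counts as solid-tumour selective when the solid tumour zone exceeds the leukaemia or normal cell zone by more than 250 units.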

The subject of data set [3] is MC-38. Briefly: Cytotoxicity against mouse C38 cells by disk diffusion soft agar colony formation assay. It is filed as functional. Put shortly: as §1
In general terms: In agar diffusion tests the substance spreads into inoculated agar from a disc or well.

A short description of data set [4]: Cytotoxicity against human H116 cells by disk diffusion soft agar colony formation assay. It counts as functional. Put shortly: as §1
Data set [5] is described as follows: Cytotoxicity against human H125 cells by disk diffusion soft agar colony formation assay. It counts as functional. Put shortly: as §1
Data set [6] concerns L1210. Briefly: Cytotoxicity against mouse L1210 cells by disk diffusion soft agar colony formation assay. It counts as functional. Put shortly:
as §1

Data set [7] can be described thus: Cytotoxicity against human CFU-GM cells by disk diffusion soft agar colony formation assay. It is filed as cell-based. Put shortly: as §1
Data set [8] has as its system Staphylococcus epidermidis. Briefly: Antibacterial activity against Staphylococcus epidermidis. It counts as functional.
Data set [9] has as its system CCRF-CEM. Briefly: Cytotoxicity against human CEM cells by disk diffusion soft agar colony formation assay. It is filed as cell-based. Put shortly: as §1

≈ marks a conversion by molar mass, not a printed value. Starred links: 1 amine or outer side, 2 acyl side, 3 side chain; linkers in the order of their positions; H or OH if unused. Non-standard residues stand in square brackets, D forms with d. Residues, ends and D or L forms follow the SMILES beside them. X1 = CC(C)(O)[C@H](O[*:1])C(=O)[*:2]; dNMeF = CN[C@H](Cc1ccccc1)C(=O)O; Hica(2S) = CC(C)C[C@H](O)C(=O)O; Hiv = CC(C)[C@H](O)C(=O)O; NMeA = CN[C@@H](C)C(=O)O

As usually defined, the MIC is the lowest concentration that inhibits growth of the organism.

As to `CC(C)C[C@@H]1OC(=O)[C@H](C)NC(=O)[C@H](C(C)(C)O)OC(=O)[C@H](C)N(C)C(=O)[C@@H](C)NC(=O)[C@@H](Cc2ccccc2)N(C)C1=O` [GUANGOMIDE A] (cyclo(A[Hica(2S)][dNMeF][dA][NMeA][X1])), the minimal inhibitory concentration (MIC) in [1] and in [8] was 100 µg/mL (≈ 162 µM) in each case. The Activity result was “Not Active” in data set [2]; 0 Zone units in [3]; 50 Zone units in data set [4]; 0 Zone units in data set [5]; 0 Zone units in [6]; “Not Active” in data set [7].
For `CC(C)C[C@@H]1OC(=O)[C@H](C)NC(=O)[C@H](C(C)C)OC(=O)[C@H](C)N(C)C(=O)[C@@H](C)NC(=O)[C@@H](Cc2ccccc2)N(C)C1=O` [GUANGOMIDE B] (cyclo(A[Hica(2S)][dNMeF][dA][NMeA][Hiv])), the minimal inhibitory concentration (MIC) in data set [1] and in [8] was 100 µg/mL (≈ 166 µM) each time.
On to `C[C@H]1CCC/C=C/[C@@H]2C[C@H](O)C[C@H]2[C@H](O)/C=C/C(=O)O1` [BREFELDIN A], for which the Activity result in data set [2] was “Not Active”; in [9], 0 Zone units; in [3], 150 Zone units; in data set [4], 900 Zone units; in data set [5] it was 600 Zone units; in [6], 0 Zone units. In addition, the Activity in data set [7] is 1000 Zone units.
